# Assay outcomes as filed in PubChem.
# Hits are enriched below; roughly 3.5% of the tested compounds scored in any of these assays.
# MrgX1 antag = antagonists of human MrgX1 receptor, primary screen, HEK293 cells, Fluo-4 calcium flux. BAM8-22 antagonism; hits give low values. Mas-related G-protein coupled receptor member X1 (Homo sapiens), Q96LB2. AID 588676, 2011. B-score at 10 µM. 1.3% of 310,000 active;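 active = calcium-response B-score plate-corrected more than 3 library SD below zero, starting fluorescence within 5 deviations, no agonist response on first addition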;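 note: peak minus trough fluorescence over baseline after final BAM8-22 challenge near maximal dose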
# Target sequence (Q96LB2 whole entry, looked up): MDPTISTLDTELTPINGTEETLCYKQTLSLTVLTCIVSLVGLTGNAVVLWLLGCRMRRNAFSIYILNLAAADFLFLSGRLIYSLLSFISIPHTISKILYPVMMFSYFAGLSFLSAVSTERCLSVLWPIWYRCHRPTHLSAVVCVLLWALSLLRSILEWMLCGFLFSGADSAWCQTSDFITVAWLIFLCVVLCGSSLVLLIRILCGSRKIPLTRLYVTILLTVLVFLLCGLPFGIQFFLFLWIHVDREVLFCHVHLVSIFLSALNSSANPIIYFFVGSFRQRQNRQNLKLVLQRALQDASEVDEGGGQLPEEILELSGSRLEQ
# RGS4 pot = RGS4 potentiators or activators, primary screen, cell-based, HEK293 M3R inducible RGS4, calcium flux | 0.92% of 310,000 active | B-score at 10 µM | carbachol calcium flux Fluo4; hits give low values;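 active = B-score of the integrated calcium signal more than 4 SD below the library mean, with starting fluorescence not abnormally high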;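 note: negative B-score means reduced calcium response which marks RGS4 activation or potentiation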
#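 Material: Inducible-RGS4 HEK293 cells carrying M3 receptor; also added: carbachol at ECmax as muscarinic agonist stimulus; incubation: compound preincubation 20 min at room temperature before agonist; signal: Fluo4-AM (2 µM) calcium-flux fluorescence, kinetic read; measure: integrated calcium ratio converted to B score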
# MrgX1 agonist = agonists of human MrgX1 receptor, primary screen, HEK293 cells, Fluo-4 calcium flux; Mas-related G-protein coupled receptor member X1 (Homo sapiens), Q96LB2; Fluo-4 calcium fluorescence, agonist mode; hits give high values; B-score at 10 µM; 0.44% of 310,000 active; AID 588627, 2011;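 active = calcium response B-score plate-corrected fluorescence ratio at least 3 library SD, with starting fluorescence B-score inside 5 SD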
#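 Material: HEK293 cells stably expressing human MrgX1 receptor | Quantity: 15,000 cells per well | Times: Cells plated overnight, dye loaded 0.5 h 37 °C, 0.5 h room temperature | Measured by: Kinetic Fluo-4 NW fluorescence of intracellular calcium | Control set: Positive and negative controls per plate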
# RGS4 block = RGS4 inhibitors, primary screen, cell-based, HEK293 M3R inducible RGS4, calcium flux. Fluo-4 calcium flux; hits give high values; triggered by carbachol at its EC20. 0.45% of 310,000 active. Regulator of G-protein signaling 4 (Homo sapiens), P49798. B-score at 10 µM. AID 463165, 2010;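 active = B-score, a plate-corrected calcium signal, over three deviations above library mean, with baseline fluorescence within five deviations of library mean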;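 note: RGS4 expression induced by doxycycline in cells with stable M3 receptor; B-score is computed from the integrated fluorescence ratio over baseline after carbachol; higher B-score means a larger calcium signal and so more RGS4 inhibition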
# Target sequence (P49798 whole entry, looked up): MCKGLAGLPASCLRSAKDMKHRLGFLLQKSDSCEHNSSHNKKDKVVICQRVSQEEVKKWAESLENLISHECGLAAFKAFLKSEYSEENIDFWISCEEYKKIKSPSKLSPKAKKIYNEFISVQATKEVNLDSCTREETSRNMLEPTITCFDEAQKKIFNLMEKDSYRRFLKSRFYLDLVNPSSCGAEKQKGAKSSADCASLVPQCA
# MrgX1 PAM = positive allosteric modulators of MrgX1, primary screen, HEK293 cells, Fluo-4 calcium flux; Mas-related G-protein coupled receptor member X1 (Homo sapiens), Q96LB2; FDSS; hits give high values; B-score at 10 µM; 0.63% of 310,000 active; AID 588675, 2011;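 active = plate-corrected calcium response at least 3 library SD above typical, normal starting fluorescence, not activating the receptor alone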;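 note: compound read alongside a low EC10 to EC30 dose of BAM8-22 agonist; peak minus trough fluorescence over baseline measured at the second addition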
# MrgX1 antag conf = MrgX1 receptor antagonists, duplicate retest, confirmation, HEK293 cells, Fluo-4 calcium flux; shares compounds with MrgX1 antag; BAM8-22 calcium flux; hits give low values; remaining BAM8-22 calcium response % of control (hits give low values), % at 10 µM; 19% of 2,300 active; AID 602420, 2012;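 active = remaining agonist calcium response no higher than 100% minus 3 SD of agonist-only control wells, with starting fluorescence near control levels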;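 note: agonist BAM8-22 given at a near maximal EC90 to ECmax level; peak minus minimum fluorescence divided by baseline after agonist addition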
# HEK293 Ca flux = nonspecific calcium signal in parental HEK293, confirmation, counter-screen for MrgX1 antagonist project, parental HEK293 cells, Fluo-4 calcium flux; shares compounds with MrgX1 antag; Fluo-4 calcium fluorescence, FDSS; fluorescence ratio F(max-min)/F0 at 10 µM; 2% of 4,000 active; AID 624111, 2012;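 active = duplicate-averaged calcium fluorescence ratio at least three times the standard deviation of buffer wells, a nonspecific response in parental cells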
# HEK293 Ca counter = calcium response in parental HEK293 cells, primary screen, counter-screen for MrgX1 allosteric activator project, cell-based, Fluo-4 calcium flux, duplicate; 0.4% of 4,000 active; Fluo-4 fluorescence ratio; hits give high values; AID 624114, 2012; fluorescence ratio F(max-min)/F0 at 10 µM; shares compounds with MrgX1 antag;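 active = calcium fluorescence ratio, averaged over duplicates, at least 3 SD of the buffer-well ratio, meaning a nonspecific response in receptor-free cells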;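 note: untransfected parental HEK293 lacking MrgX1 used as counterscreen for MrgX1 allosteric activators; fluorescence change taken during the second addition on a kinetic imager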
# HEK293 Ca cntr2 = calcium response in parental HEK293 cells, primary screen, counter-screen for MrgX1 agonist project, cell-based, Fluo-4 calcium flux, duplicate, agonist mode. 8.7% of 4,000 active. fluorescence ratio F(max-min)/F0 at 10 µM. shares compounds with MrgX1 antag. Fluo-4 calcium fluorescence (FDSS); hits give high values;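 active = calcium fluorescence ratio at least three times the spread of buffer wells, meaning a non-specific response in parental cells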
# A number is an active result; - = inactive; . = not tested or not shown.
SMILES,MrgX1 antag,RGS4 pot,MrgX1 agonist,RGS4 block,MrgX1 PAM,MrgX1 antag conf,HEK293 Ca flux,HEK293 Ca counter,HEK293 Ca cntr2
NC(=O)c1ccsc1NC(=O)CSc1ccccc1F,-4.9,-,-,-,-,-,-,-,-
Cc1cccc(-n2ccnc2SCC(=O)Nc2nnc(C)s2)c1,-7.7,-,-,-,-,-,-,-,-
N#Cc1c(-c2ccccc2)cc(-c2ccccc2)[nH]c1=O,-,-,-,-,-,.,.,.,.
O=C(CCN1CCC(c2ccccc2)C1)c1ccccc1 (stereo not drawn),-5.19,-,-,-,-,-,-,-,-
COc1cc([N+](=O)[O-])cc(/C=N/NC(=O)C(O)(c2ccccc2)c2ccccc2)c1O,-,-,-,-,-,.,.,.,.
CN1CCN(Cc2nc3ccccc3c(=O)n2CC#N)CC1,-5.6,-,-,-,-,-,-,-,-
Cc1ccc(C(C)C)c(OCC(=O)N2CCOCC2)c1,-6,-,-,-,-,-,-,-,-
N#Cc1ccc(OS(=O)(=O)c2ccc(-c3ccon3)s2)cc1,-4.7,-,-,-,-,-,-,-,-
CC(C)CCN(C(=O)CNC(=O)c1ccco1)C(C(=O)NC1CCCCC1)c1ccco1 (stereo not drawn),-,-,-,-,-,.,.,.,.
O=C(c1ccc2ccccc2c1)C1CCCN(C(=O)c2noc3c2CCCC3)C1 (stereo not drawn),-,-,-,-,-,.,.,.,.
Cc1n[nH]c(=O)c2c(NC(=O)CSc3nnc(-c4ccncc4)n3C)oc(C)c12,-7.1,-,-,-,-,-,-,-,-
C=CCn1c(C)cc(C(=O)CSc2nc3ccccc3c(=O)[nH]2)c1C,-,.,-,.,-,.,.,.,.
CCn1c(C(C)NS(=O)(=O)c2ccc(Cl)cc2)n[nH]c1=S (stereo not drawn),-6.5,-,-,-,-,-,-,-,-
O=C(Nc1ccccc1Oc1ccccc1)c1cccs1,-,-,-,-,-,.,.,.,.
CC(C)Oc1ccc(C(=O)NCc2ccco2)cc1,-5.9,-,-,-,-,-,-,-,-
O=C(NCCC1=CCCCC1)N[C@@H](Cc1ccccc1)C(=O)O,-9.7,-,-,-,-,-,-,-,-
COc1ccc(C(=O)CC(=O)C(=O)Nc2ccc(OC)c(Cl)c2)cc1,-5.1,-,-,-,-,-,-,-,-
Cc1cc([N+](=O)[O-])ccc1NC(=S)NC1CCCC1,-,-,-,-,-,.,.,.,.
CCOc1cc(CNn2cn[nH]c2=S)cc(Cl)c1OCc1ccccc1F,-,-,-,-,-,.,.,.,.
C/C(=N\Nc1ccc([N+](=O)[O-])cc1[N+](=O)[O-])C(C)(C)C(C(=O)O)C(=O)O,-,-,-,-,-,.,.,.,.
Cc1cccc(NC(=O)CSc2nc(N)cc(N)n2)c1,-,-,-,-,-,.,.,.,.
Cc1nc(Cl)c(C#N)cc1-c1ccccc1,-,-,-,-,-,.,.,.,.
O=C(NCCc1ccncc1)Nc1cccc(Cl)c1,-4.6,-,-,-,-,-,-,-,-
CSc1nc(N2CCN(c3ccccc3)CC2)cc(N2CCN(c3ccccc3)CC2)n1,-5.52,-,-,-,-,-,-,-,-
OCCC#Cc1ccc(CN2CCN(C3CCCCC3)C(CCO)C2)cc1 (stereo not drawn),-,-,-,-,-,.,.,.,.
SMILES,MrgX1 antag,RGS4 pot,MrgX1 agonist,RGS4 block,MrgX1 PAM,MrgX1 antag conf,HEK293 Ca flux,HEK293 Ca counter,HEK293 Ca cntr2
COCCn1nnnc1C(c1cccs1)N1CCN(c2cc(C)ccc2C)CC1 (stereo not drawn),-10,-,-,-,-,-,-,-,-
COc1cccc(CC(NC(C)=O)C(=O)NC2CCN(S(=O)(=O)c3ccc(NC(C)=O)cc3)CC2)c1OC (stereo not drawn),-,-,-,-,-,.,.,.,.
Cc1ccc(C)c(C(=O)CN2C(=O)NC3(CCC(C)CC3)C2=O)c1 (stereo not drawn),-,-,-,-,-,.,.,.,.
Cc1oc(CC(C)C)c(CN)c1C(=O)O,-4.6,-,-,-,-,-,-,-,-
NC(=S)NN=C(Cc1ccccc1)Cc1ccccc1,-,-,-,-,-,.,.,.,.
Nc1ccc(-c2nc3ccccc3o2)cc1,-,-,-,-,-,.,.,.,.
COc1ccc(C2C3=C(CCCC3=O)Nc3ccc4ncccc4c32)cc1OC (stereo not drawn),-4.67,-,-,-,-,-,-,-,-
CCS(=O)(=O)N1CCC(C(=O)NCc2ccc(OC)cc2)CC1,-6.3,-,-,-,-,-,-,-,-
O=C(NC1CCCC1)C(c1ccc(Cl)cc1)N1CCc2ccccc21 (stereo not drawn),-4.8,-,-,-,-,-,-,-,-
O=C(CC(=O)c1ccccc1)Nc1ccccn1,-,-,-,-,-,.,.,.,.
CCOC(=O)c1ccc(NC(=O)c2c(Cl)cc(C)nc2C)cc1,-,-,-,-,-,.,.,.,.
CC(Cc1cccs1)NC(=S)Nc1ccc(Cl)c(Cl)c1 (stereo not drawn),-6.8,-,-,-,-,-,-,-,-
O=C1c2ccccc2-c2c1cccc2C(=O)N1CCCCC1,-,-,-,-,-,.,.,.,.
Cc1cccc(N2CCN(C(=O)c3ccc(N4CCCC4=O)cc3)CC2C)c1 (stereo not drawn),-4.9,-,-,-,-,-,-,-,-
CC1C(=O)N(c2ccc(S(=O)(=O)N(C)C)cc2)C1(/C=C/c1ccccc1)C(=O)NC1CCCC1 (stereo not drawn),-,-,-,-,-,.,.,.,.
CCCOc1ccc(-c2nn(-c3ccccc3)cc2/C=C2\SC(=S)N(C3CCS(=O)(=O)C3)C2=O)cc1 (stereo not drawn),-,-,-,-,-,.,.,.,.
COC(=O)C1=C(CN2CCSCC2)NC(=O)NC1c1cc(C)ccc1C (stereo not drawn),-5.6,-,-,-,-,-,-,-,-
COc1cccc(/C=C2\SC(=O)N(CCC(=O)N3CCC(C(=O)O)CC3)C2=O)c1,-,-,-,-,-,.,.,.,.
